Most compounds without a hit are left out; they make up all but 4.8% or so of the library.
UCH37 inh: blocks the human deubiquitinase UCH37; Q9Y5K5; purified proteasome/UCH37, Ub-AMC cleavage fluorescence; inhibition, % (test concentration not listed); 0.33% of 330,000 active; AID 588478;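 active = mean inhibition over replicate wells above about 20%, limit read from the data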;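 note: 0% = compound-free wells with enzyme and 100% = wells lacking proteasome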
Target sequence (Q9Y5K5 whole entry, looked up): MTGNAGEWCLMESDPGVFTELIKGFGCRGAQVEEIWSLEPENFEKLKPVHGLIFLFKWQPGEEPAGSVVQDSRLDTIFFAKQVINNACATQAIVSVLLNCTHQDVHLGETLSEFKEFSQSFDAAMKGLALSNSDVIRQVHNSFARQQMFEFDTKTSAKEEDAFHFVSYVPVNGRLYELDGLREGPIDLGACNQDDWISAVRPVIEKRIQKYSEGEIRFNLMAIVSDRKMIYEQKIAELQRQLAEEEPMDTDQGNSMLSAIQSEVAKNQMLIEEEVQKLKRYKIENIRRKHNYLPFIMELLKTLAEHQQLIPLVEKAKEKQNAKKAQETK
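System: Proteasome-associated human UCH37 deubiquitinase; Input: 0.15 nM proteasome in added enzyme buffer; Also added: Ub-AMC substrate from 1 µM stock; Incubation: 30 min compound-proteasome preincubation then 25 min substrate reaction, room temperature; Detection: fluorescence, ex 355 nm, em 460 nm; Read-out: % inhibition of Ub-AMC cleavage fluorescence; Benchmarks: no-proteasome and no-compound wells.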
NALP1 inh: inhibitors of NALP1 inflammasome in yeast | inhibition, % at 10 µM | S. cerevisiae NALP1/ASC/caspase-1 growth, X-gal OD620, 72 h | AID 2071 | 0.61% of 280,000 active; in the data active = inhibition mostly above about 24%, no sharp cut-off; inactive = mostly below about 32%
ATG4B inhibitor: ATG4B (human) cysteine protease inhibition; inhibition, % at 8.33 µM; ATG4B cleavage of LC3-PLA2, NBD-HPC fluorescence, 1 h; 0.51% of 340,000 active; AID 504462; Q9Y4P1; in the data active = inhibition above about 40%
NALP3 yeast inh: NALP3 inhibition in yeast. Yeast reconstituted NLRP3/ASC/caspase-1, beta-gal luminescence, 24 h. 0.39% of 330,000 active. inhibition, % at 10 µM. AID 2825;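 active = inhibition of 50% or more; inactive = inhibition below 50%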;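 note: plate controls were induced DMSO wells for no effect and uninduced yeast grown without galactose for full effect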
Calb FLC: affects C. albicans growth with fluconazole; C. albicans CaCi-2 + fluconazole, Alamar Blue growth, 48 h; growth inhibition, % (concentration not given with the values); 0.57% of 300,000 active; AID 1979;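 active = growth inhibition above about 58% in most replicates, limit read from the data, passing the limit was not always enough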;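 note: all wells also contain fluconazole at 8 µg/ml as a sub-toxic cotreatment; 0% = median of DMSO wells and 100% = median of geldanamycin control wells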
ALR inh: inhibitors of human sulfhydryl oxidase ALR; P55789; purified ALR, DTT oxidation, H2O2 HRP-luminol luminescence; inhibition, % (test concentration not listed); 3.8% of 290,000 active; AID 485317;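 active = mean replicate inhibition above about 79%, with every replicate also reaching it, limit read from the data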
Target sequence (P55789 whole entry, looked up): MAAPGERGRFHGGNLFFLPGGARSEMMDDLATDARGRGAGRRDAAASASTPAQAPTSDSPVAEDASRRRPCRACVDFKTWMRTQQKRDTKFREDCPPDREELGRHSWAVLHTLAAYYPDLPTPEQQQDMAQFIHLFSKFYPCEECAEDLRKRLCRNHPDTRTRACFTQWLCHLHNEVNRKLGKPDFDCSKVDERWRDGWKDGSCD
ATG4B confirm: ATG4B (human) inhibition, single-dose confirmed | 92% of 320 active | inhibition, % at 8.33 µM | shares compounds with ATG4B inhibitor | ATG4B protease fluorescent substrate cleavage assay; in the data active = inhibition above about 39%
PLA2 ctr: PLA2 (human) inhibition in ATG4B counter-screen | shares compounds with ATG4B inhibitor | purified PLA2, NBD-C6-HPC fluorescence, 45 min | inhibition, % at 8.33 µM | 66% of 1,600 active; in the data active = inhibition above about 50%
An asterisk follows results filed as active; ? = inconclusive; . = no result shown.

SMILES | UCH37 inh | NALP1 inh | ATG4B inhibitor | NALP3 yeast inh | Calb FLC | ALR inh | PLA2 ctr | others
CC1CCCC(NC(=O)COC(=O)c2ccc(Br)o2)C1C (configuration not stated) | 0 | . | -2 | 26 | . | -8 | .
COc1ccc(C2CC(c3ccccc3)=NN2c2ccc(N)cc2)cc1 (configuration not stated) | -7 | 34 | 5 | 22 | 17 | -6 | .
CC(C)(C)C(=O)OCCNc1nc(-c2ccccc2)nc2ccccc12 | -3 | 35 | 54* | 2 | ? | -4 | 63*
COc1ccc(OC)c(C=NNC(=S)NCCc2ccccc2)c1 | -48 | . | . | . | . | . | .
CCc1nc(SCC(=O)N2CC(=O)Nc3ccccc32)c2c(C)c(C)sc2n1 | 1 | 20 | 71* | 13 | 12 | -2 | 77*
CCCCCCCC(=O)O | 5 | . | -28 | 1 | . | . | .
Cc1cc(C)n2nc(-c3cccc(Br)c3)cc2n1 | -12 | 24 | -2 | 49 | 5 | -3 | .
Cc1ccc(-n2nnnc2SCC(=O)N2CCc3ccccc3C2)c(C)c1 | 5 | 1 | 44* | 50 | -5 | . | 46
CC(=O)[C@@]1(O)CCC2C3CC[C@H]4C[C@@H](O)CC[C@]4(C)C3CC[C@@]21C (some centres not stated) | 2 | . | 0 | 47 | . | 1 | .
O=C1OC(c2cccs2)=N/C1=C\c1ccc(-c2cccc(Cl)c2)o1 | -4 | 27 | 71* | 6 | 2 | 41 | 43 | ATG4B confirm=55*
NC(=O)NN=Cc1c(Sc2nnnn2-c2ccccc2)nc2ccccn2c1=O | -3 | . | . | . | . | . | .
COC(=O)N/N=C/c1cn(Cc2c(Cl)cccc2Cl)c2ccccc12 | . | 22 | 42* | 9 | 9 | -2 | 51*
O=C(Nc1cccc(C(F)(F)F)c1)c1ccc2nc(-c3ccco3)c(-c3ccco3)nc2c1 | -6 | 18 | 47* | 8 | -11 | 1 | 9
Clc1ccc(Cl)c(-c2ccc(C=Nc3ncn[nH]3)o2)c1 | 6 | . | . | . | . | . | .
CCOc1ccc(N(C(C)C(=O)NN=C(C)c2cccc(NC(=O)c3ccccc3)c2)S(C)(=O)=O)cc1 (configuration not stated) | 4 | . | . | . | . | . | .
CCOC(=O)c1cn(Cc2c(C)c(C)c(C)c(C)c2C)nn1 | 2 | 14 | 61* | 12 | 1 | -3 | 59*
COc1c(C)cc(Br)cc1C(=O)Nc1ccc(C)cc1[N+](=O)[O-] | 1 | 12 | 42* | 9 | -8 | . | -19
Cc1ccc(S(=O)(=O)N2CCC(C(=O)NCc3ccccc3Cl)CC2)cc1 | 5 | -7 | 46* | 26 | 4 | -5 | 45 | ATG4B confirm=67*
Cc1cccc(C)c1OCc1cc(C(=O)N2CCCCCCC2)no1 | . | 24 | 40* | 18 | -9 | -20 | 50*
O=C(c1cc(-c2ccco2)on1)N1CCCc2ccccc21 | 4 | 18 | 63* | 22 | 1 | -1 | 49
O=C(CNC(=O)c1ccco1)NN=Cc1ccc(C(=O)O)cc1 | 2 | . | . | . | . | . | .
COc1ccc(N2CCN(c3nc(C)c(C)c(=O)[nH]3)CC2)cc1 | 4 | 22 | 4 | 17 | 0 | 16 | .
CCCCCCSc1nnc(-c2cnn(-c3ccccc3)c2-n2cccc2)n1C | 5 | 18 | 44* | 32 | -3 | -4 | 58*
CCN(CC)c1nc(N)c2c(N)n(-c3ccccc3C)c(=S)c(C#N)c2c1C#N | 21* | 7 | 54* | 18 | -7 | 22 | 70*
O=[N+]([O-])c1cccc(-c2ccc(C=NNc3nc(N4CCCCC4)nc(N4CCCCC4)n3)o2)c1 | 8 | . | . | . | . | . | .
SMILES | UCH37 inh | NALP1 inh | ATG4B inhibitor | NALP3 yeast inh | Calb FLC | ALR inh | PLA2 ctr | others
Cc1nn(C)c(C)c1CCC(=O)N1CCCC(Nc2ccc(C(C)C)cc2)C1 (configuration not stated) | 1 | 18 | 2 | -8 | -1 | 51 | .
Oc1ccc(Br)cc1C=NNC(=S)NCCc1ccccc1 | 1 | . | . | . | . | . | .
CC(C)N(Cc1ccccc1)C(=O)C1CCN(c2ncnc3c2nc2n3CCCCC2)CC1 | 2 | 18 | 72* | 11 | -8 | -1 | 76*
CCN(CC)S(=O)(=O)c1ccc(N2CCOCC2)c(NC(=O)COc2ccccc2C)c1 | 1 | . | 62* | 10 | . | 10 | 76*
CC(=NOC(=O)c1ccc(C)cc1)c1c(C)nc2cc(C)ccn12 | -1 | . | . | . | . | . | .
COc1ccc(-c2c[n+]3c(n2-c2ccc(C)cc2)CCCCC3)cc1 | 3 | 7 | 9 | 19 | -8 | -4 | .
CC1=NN(c2ccccc2)C(=O)/C1=C/c1c(O)n(-c2ccc(F)c(Cl)c2)[nH]c1=O | 9 | 10 | 55* | 0 | 5 | 42 | 64*
Cc1ccsc1C=NNC(=O)Cn1cnc2ccccc21 | 6 | . | . | . | . | . | .
N#CCC(=O)Nc1ccc(C(=O)NCc2cccc(Cl)c2)cc1 | -1 | . | 53* | 2 | -1 | 98* | 71*
COCc1cc(Sc2ccc(Cl)cc2)nc(-c2ccccc2)n1 | 6 | 3 | 3 | 36 | -14 | -8 | .
Cc1ccc(C2=[N+]([O-])C3(CCCCCC3=NO)N(O)C2(C)C)o1 (configuration not stated) | 6 | . | . | . | . | . | .
Cc1cccc(NC(=S)NNC(=O)c2csc3c2CCCC3)c1 | 5 | 3 | 43* | 33 | 50 | 3 | 43 | ATG4B confirm=71*
Cc1ccc(C)c(S(=O)(=O)N2CCN(c3nc(CN4CCOCC4)nc4sc(C)c(C)c34)CC2)c1 | 1 | . | 52* | 13 | . | . | 69*
Nc1c(N2CCN(c3ccccc3)CC2)c2ccccc2oc1=O | 1 | 17 | 43* | 4 | -2 | 98* | 44 | ATG4B confirm=78*
O=S(=O)(N=C(c1ccccc1)N1CCOCC1)c1ccc(F)cc1F | 3 | . | . | . | . | . | .
O=C(NN=Cc1cc(Br)cc(Br)c1O)c1cccc(N2CCCC2=O)c1 | -1 | . | . | . | . | . | .
CC(C)c1ccc(NC2CCCN(C(=O)CC3CCCC3)C2)cc1 (configuration not stated) | 5 | 16 | 87* | 12 | -3 | 79* | 89*
O=C(O)c1oc2ccccc2c1-n1cccc1 | 1 | 33 | 58* | 16 | -8 | 57 | 57*
COc1ccc(-n2nc3c(N4CCC(C(=O)N5CCC(C)CC5)CC4)nnc(C)c3c2C)cc1 | -32 | -1 | 68* | 10 | 68 | -3 | 75*

Screens as filed in PubChem.
